# Reference: ChEMBL document CHEMBL4316649, “The Mosaic of Rottlerin: The Sequel” (J Nat Prod, 2019)
# Experiments:
# [1] = test system: Staphylococcus aureus; test: Antibacterial activity against Staphylococcus aureus measured after 24 hrs; format: functional
# Summary of the method: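 Broth microdilution in TSB. Overnight 37 °C culture from a single colony, washed twice by centrifugation/resuspension in TSB, set to OD600 0.1 (10⁸ CFU/mL), then diluted to 10⁵ CFU/mL. Bacteria added 3:1 to serially diluted compound (DMSO stock diluted in water). Incubated 37 °C, 24 h; OD600 read. MIC = lowest concentration giving OD like the no-bacteria control. Triplicate, three independent experiments.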
# [2] = Stability of the compound in MeCN under room temperature by 1H NMR-spectroscopic analysis; format: physicochemical
# [3] = Drug metabolism in DMSO-d6 assessed as isorottlerin formation measured after 2 hrs at 100 degC by 1H NMR analysis
# [4] = Stability of the compound in CHCl3 under room temperature by 1H NMR-spectroscopic analysis; format: physicochemical
# [5] = Drug metabolism in DMSO-d6 assessed as 6-(3-Acetyl-2,4,6-trihydroxy-5-methylbenzyl)-5-hydroxy-2,2-dimethyl-8-phenyl-8,9-dihydro-2H,10H-pyrano[2,3-f]-chromen-10-one formation measured after 2 hrs at 100 degC by 1H NMR analysis
# [6] = Drug metabolism in DMSO-d6 assessed as 6-(3-Acetyl-2,4,6-trihydroxy-5-methylbenzyl)-5-hydroxy-2,2-dimethyl-8-phenyl-8,9-dihydro-2H,10H-pyrano[2,3-f]-chromen-10-one formation measured after 2 months at room temperature by RP-HPLC analysis
# [7] = Drug metabolism in DMSO-d6 assessed as isorottlerin formation measured after 2 months at room temperature by HSQC analysis
# [8] = Stability of the compound in acetone under room temperature by 1H NMR-spectroscopic analysis; format: physicochemical
# [9] = Stability of the compound in DMSO-d6 measured after 2 months at room temperature by 1H NMR-spectroscopic analysis; format: physicochemical; conditions: 1461 h
# [10] = Stability of the compound in CHCl3 under intense heating condition by 1H NMR-spectroscopic analysis; format: physicochemical
# [11] = Drug metabolism in DMSO-d6 assessed as isorottlerin formation measured after 2 months at room temperature by RP-HPLC analysis
# [12] = Stability of the compound in toluene under room temperature by 1H NMR-spectroscopic analysis; format: physicochemical
# [13] = Drug metabolism in DMSO-d6 assessed as 6-(3-Acetyl-2,4,6-trihydroxy-5-methylbenzyl)-5-hydroxy-2,2-dimethyl-8-phenyl-8,9-dihydro-2H,10H-pyrano[2,3-f]-chromen-10-one formation measured after 2 months at room temperature by HSQC analysis
# [14] = Stability of the compound in acetone under intense heating condition by 1H NMR-spectroscopic analysis; format: physicochemical
# [15] = Stability of the compound in MeCN under intense heating condition by 1H NMR-spectroscopic analysis; format: physicochemical
# [16] = Stability of the compound in toluene under intense heating condition by 1H NMR-spectroscopic analysis; format: physicochemical
molecule,measurement,setting,value
CCC(=O)C1=C(O)C(C)(C)C(O)=C(Cc2c(O)c3c(c(C(=O)CC)c2O)OC(C)(C)C=C3)C1=O [DRUMMONDIN A],MIC,[1],1.56 µM
CC(=O)c1c(O)c(C)c(O)c(Cc2c(O)c3c(c4c2OC(c2ccccc2)CC4=O)OC(C)(C)C=C3)c1O (stereo unspecified),MIC,[1],> 125 µM
CC(=O)c1c(O)cc(O)c(Cc2c(O)c3c(c(C(=O)/C=C/c4ccccc4)c2O)OC(C)(C)C=C3)c1O,MIC,[1],7.8 µM
Cc1cc(O)cc(O)c1Cc1c(O)c2c(c(C(=O)/C=C/c3ccccc3)c1O)OC(C)(C)C=C2,MIC,[1],7.8 µM
CC(=O)c1c(O)c(C)c(O)c(Cc2c3c(c(O)c4c2OC(c2ccccc2)CC4=O)C=CC(C)(C)O3)c1O (stereo unspecified),MIC,[1],> 125 µM
CC(=O)C1=C(O)C(C)(CC=C(C)C)C(O)=C(Cc2c(O)c(CC=C(C)C)c(O)c(C(C)=O)c2O)C1=O (stereo unspecified) [DRUMMONDIN F],MIC,[1],0.78 µM
CC(=O)c1c(O)c(C)c(O)c(Cc2c(O)c3c(c(C(=O)/C=C/c4ccccc4)c2O)OC(C)(C)C=C3)c1O [ROTTLERIN],Stability,[2],Stable
same,Drug metabolism,[3],Metabolite detected
same,Stability,[4],Stable
same,Drug metabolism,[5],Metabolite detected
same,Drug metabolism,[6],2%
same,MIC,[1],2 µM
same,Drug metabolism,[7],Metabolite detected
same,Stability,[8],Stable
same,Stability,[9],Unstable
same,Stability,[10],Stable
same,Drug metabolism,[11],20%
same,Stability,[12],Stable
same,Drug metabolism,[13],Metabolite detected
same,Stability,[14],Stable
same,Stability,[15],Stable
same,Stability,[16],Stable
CC1(C)C=Cc2c(O)c(Cc3c(O)cc(O)cc3O)c(O)c(C(=O)/C=C/c3ccccc3)c2O1,MIC,[1],15.6 µM
CCC(=O)C1=C(O)C(C)(C)C(O)=C(Cc2c(O)c3c(c(C(C)=O)c2O)OC(C)(C)C=C3)C1=O [DRUMMONDIN B],MIC,[1],3.12 µM
CC(=O)C1=C(O)C(C)(C)C(O)=C(Cc2c(O)c3c(c(C(C)=O)c2O)OC(C)(C)C=C3)C1=O [DRUMMONDIN C],MIC,[1],3.12 µM
GENTAMICIN,MIC,[1],2 µM
